# From PubChem BioAssay
# Active and inactive are the calls of the source.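 How the source made its calls, unless noted: active means inhibition at or above 50% relative to wild type and mutant plate controls; inactive means inhibition below 50%.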
# Legend:
# [1] = inhibitors of TNFa-induced NFkB p65 translocation, primary screen, imaging, HUVEC, MLSMR starter and 10KST1 sets (AID 438;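 active means inhibition above 20% together with a positive visual image hit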;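 further: compound added about 3h40 before a 20 min TNFalpha stimulation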;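 on inhibition: signal is the nuclear over cytoplasmic p65 intensity ratio per well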); conditions: HUVEC TNFa-induced p65 nuclear translocation; cell count: measured here: nuclei count (cytotoxicity indicator), at 2.08 µM; inhibition: at 2 µM, stronger effect = higher value, 0% TNFa-plus-vehicle, 100% no-TNFa wells
# [2] = inhibitors of E-selectin induction by TNFa, primary screen, imaging, HUVEC, immunofluorescence, MLSMR starter and 10KST1 sets (AID 487;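 active means visually confirmed hit in the image check and inhibition above 20%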;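 on inhibition: signal is fraction of cell area covered by stained E-selectin grains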;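 on nuclei count: 100% = median nuclei count of all wells on the same plate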); conditions: HUVEC TNFalpha-induced E-selectin immunofluorescence imaging, at 2 µM; inhibition: stronger effect = higher value; nuclei count: measured here: cell number, toxicity
# [3] = DUSP6 inhibitors restoring Erk phosphorylation by chemical complementation, primary imaging in DUSP6-transfected HeLa (AID 609;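 active means compounds giving at least 50% inhibition in the cell-based MKP-3 phosphatase rescue imaging test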;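 on inhibition: phospho-Erk level distribution per well compared with pooled transfected vehicle control wells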); conditions: HeLa MKP-3 transfected, phospho-Erk imaging KS statistic, at 10 µM, cells stimulated with TPA for 15 min
# [4] = biological target: Dual specificity protein phosphatase 6 (Homo sapiens) (UniProt Q16828); experiment: as above; conditions: HeLa MKP-3 transfected, phospho-Erk imaging KS statistic; at 10 µM; stronger effect = higher value; cells stimulated with TPA for 15 min
# Chain of Dual specificity protein phosphatase 6 (Homo sapiens) (Q16828 whole entry, looked up): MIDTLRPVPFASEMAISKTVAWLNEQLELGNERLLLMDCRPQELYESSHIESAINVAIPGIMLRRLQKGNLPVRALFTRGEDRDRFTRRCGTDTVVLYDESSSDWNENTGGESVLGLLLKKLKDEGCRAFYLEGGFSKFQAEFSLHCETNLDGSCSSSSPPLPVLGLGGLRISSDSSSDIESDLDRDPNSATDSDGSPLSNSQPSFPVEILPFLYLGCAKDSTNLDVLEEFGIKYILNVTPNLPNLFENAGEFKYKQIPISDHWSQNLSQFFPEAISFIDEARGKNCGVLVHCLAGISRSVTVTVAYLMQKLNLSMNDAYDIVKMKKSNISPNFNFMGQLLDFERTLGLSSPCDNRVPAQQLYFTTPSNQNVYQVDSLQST
# [5] = biological target: Voltage-gated potassium channel subunit beta-2 (Rattus norvegicus) (UniProt P62483); experiment: KvBeta enzyme negative modulators, primary screen, biochemical, NADPH fluorescence (AID 622;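 active means fluorescence slope higher than the sample average by over 3 SD, cut at about -0.22 in these data, passing the limit was not always enough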;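 further: slope of raw intensity against log time taken from 70 to 1610 s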); conditions: recombinant KvBeta, 4-cyanobenzaldehyde reduction, at 10 µM, stronger effect = higher value
# Chain of Voltage-gated potassium channel subunit beta-2 (Rattus norvegicus) (P62483 whole entry, looked up): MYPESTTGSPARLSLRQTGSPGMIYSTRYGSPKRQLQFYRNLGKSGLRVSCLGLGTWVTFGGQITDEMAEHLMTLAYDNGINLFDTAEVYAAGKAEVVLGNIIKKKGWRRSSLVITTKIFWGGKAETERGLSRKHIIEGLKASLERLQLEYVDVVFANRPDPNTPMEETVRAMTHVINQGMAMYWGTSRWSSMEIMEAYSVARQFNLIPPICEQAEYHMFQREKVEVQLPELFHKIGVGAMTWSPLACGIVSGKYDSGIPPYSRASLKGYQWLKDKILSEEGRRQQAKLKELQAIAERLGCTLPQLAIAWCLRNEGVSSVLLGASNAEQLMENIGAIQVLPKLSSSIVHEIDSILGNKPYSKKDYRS
# [6] = biological target: Voltage-gated potassium channel subunit beta-2 (Rattus norvegicus) (UniProt P62483); experiment: KvBeta positive modulators, primary screen, biochemical, NADPH fluorescence (AID 623;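 active means NADPH fluorescence slope more negative than the mean of all samples by about 3 SD, 99.7% confidence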;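 further: fluorescence intensity change per second fitted from 20 to 320 s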); conditions: Recombinant KvBeta, NADPH fluorescence decrease slope, 10 min; at 10 µM; stronger effect = lower value
# [7] = biological target: Muscarinic acetylcholine receptor M4 (Homo sapiens) (UniProt P08173); experiment: compounds altering M4/GIRK thallium flux, either direction, primary screen, M4 allosteric agonist project, cell-based, HEK293 M4/GIRK, BTC-AM (AID 625;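 active means fluorescence slope after compound addition differing from the mean of all tested samples at 99.7% confidence, mostly higher but some lower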;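 further: thallium influx through GIRK channels coupled to M4 in HEK293 cells with BTC-AM dye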); conditions: at 10 µM, actives lie on both sides
# Chain of Muscarinic acetylcholine receptor M4 (Homo sapiens) (P08173 whole entry, looked up): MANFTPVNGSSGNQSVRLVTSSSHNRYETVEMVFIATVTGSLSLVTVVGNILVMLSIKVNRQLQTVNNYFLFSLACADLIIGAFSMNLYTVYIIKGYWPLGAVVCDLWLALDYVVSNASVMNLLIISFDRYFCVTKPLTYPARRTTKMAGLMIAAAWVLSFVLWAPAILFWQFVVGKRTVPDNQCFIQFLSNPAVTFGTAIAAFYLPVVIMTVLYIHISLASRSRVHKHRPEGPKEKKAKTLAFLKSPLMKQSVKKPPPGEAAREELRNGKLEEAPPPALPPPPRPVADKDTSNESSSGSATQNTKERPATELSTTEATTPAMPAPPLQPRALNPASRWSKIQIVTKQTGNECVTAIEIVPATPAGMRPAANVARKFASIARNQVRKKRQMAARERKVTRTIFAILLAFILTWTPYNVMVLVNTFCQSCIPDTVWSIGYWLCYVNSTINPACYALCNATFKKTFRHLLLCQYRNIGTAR
# Summary of the method: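 Material – HEK293 cells with M4 receptor and GIRK channels · Buffer or medium – pH 7.3 thallium assay buffer · Doses – one dose, 10 µM final · Timing – cells overnight at 37 °C, BTC-AM loading 1 h, reads 2 min total · Measured by – kinetic fluorescence with BTC-AM dye · Controls – carbachol and DMSO controls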
# [8] = inhibitors of larval lipid processing in zebrafish, primary screen, whole organism, PED6 fluorescence, gall bladder and intestine (AID 686;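 active means a full or partial loss of lipid-probe fluorescence in the fish gall bladder, intestine or both, judged by eye; inactive means no fluorescence loss, or compound toxic to the fish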;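 further: larvae 5 to 7 days old with five fish per well; signal comes from phospholipase A2 cleavage of quenched PED6 carried via bile; overnight exposure to compound and PED6 before scoring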); conditions: Zebrafish larvae PED6 lipid processing, fluorescence scoring; screened at 20 µM (by protocol)
# Summary of the method: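 system = live zebrafish larvae aged 5-7 days, whole organism | probe or stimulus = ingested quenched lipid PED6 at 100 nM | doses = 20 µM single dose | timing = overnight exposure | detection = fluorescence microscopy with visual scoring of gall bladder and intestine | read-out = visual per-well fluorescence inhibition score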
# [9] = inhibitors of Chlamydomonas gravitaxis, primary screen, whole organism, Chlamydomonas reinhardtii, WT vs cilia-less mutant, absorbance, 96-well (AID 463189); conditions: OD600 absorbance, 2 days, at 10 µM, stronger effect = higher value;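 further: 0% = wild type cc124 cells in DMSO and 100% = ciliumless bld1 mutant cells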
# [10] = measured here: cell density z-score
# [11] = measured here: nuclear c-Myc green intensity z-score
# [12] = measured here: nuclear pErk red intensity z-score, stronger effect = higher value
Compound,cell count [1],inhibition [1],inhibition [2],nuclei count [2] [%],"z-score [3, 10]","z-score [3, 11]","z-score [3, 12]",inhibition [4],fluorescence slope [5],NADPH fluorescence slope [6],fluorescence slope [7],outcome [8],inhibition [9]
CN(CCCCCNC(=O)/C=N/O)Cc1ccccc1,661,-11.4% (inactive),-47.5% (inactive),99.4,-0.0258,0.279,-0.452,5.35% (inactive),-0.537 (inactive),-6.5e-05 (inactive),0.00725 (inactive),inactive,27.9% (inactive)
S=c1[nH]nc(-c2ccco2)n1C1CCCCC1,638,-2.9% (inactive),6.6% (inactive),143,-0.759,-0.86,-1.13,-7.67% (inactive),-0.495 (inactive),-4e-05 (inactive),0.00615 (inactive),inactive,-19.8% (inactive)
CCOC(=O)C(C)Sc1nc(-c2cccs2)ccc1C#N (stereo unspecified),657,0.6% (inactive),29.6% (inactive),189,-1.44,0.836,0.563,-7.86% (inactive),-0.427 (inactive),-5.7e-05 (inactive),0.00531 (inactive),inactive,4.31% (inactive)
CCCCN(CCCC)C(=O)CSc1nnc2n(C)c(=O)c3c4c(sc3n12)CCCC4,496,-18.2% (inactive),-94.2% (inactive),142,2.28,-1.51,-0.0585,7.93% (inactive),-0.463 (inactive),-4.6e-05 (inactive),0.00616 (inactive),inactive,84% (active)
CCOC(=O)c1[nH]c2cc3c(cc2c1NC(=O)CN1CC(C)CC(C)C1)OCO3 (stereo unspecified),527,1.2% (inactive),5.3% (inactive),167,0.5,-1.18,-0.714,9.91% (inactive),-0.329 (inactive),-8.9e-06 (inactive),0.00584 (inactive),inactive,-3.44% (inactive)
N#Cc1nc(-c2cccs2)oc1NCc1ccccc1,712,0.5% (inactive),-23.3% (inactive),148,0.919,1.11,0.281,-7.67% (inactive),-0.329 (inactive),-2.5e-05 (inactive),0.00659 (inactive),inactive,7.94% (inactive)
C=CCn1c(=O)c(C(=O)NCCN(CC)CC)c(O)c2ccccc21,560,0% (inactive),-97% (inactive),170,1.11,-0.484,1.3,27.8% (inactive),-0.368 (inactive),-2.4e-05 (inactive),0.00442 (inactive),inactive,42.6% (inactive)
COC(=O)c1ccccc1NC(=O)C1COc2ccccc2O1 (stereo unspecified),655,-10% (inactive),1.5% (inactive),169,1.14,-0.164,-1.54,-0.674% (inactive),-0.465 (inactive),-5.2e-05 (inactive),0.00637 (inactive),inactive,3.4% (inactive)
O=C(NCc1cccnc1)NC(C(F)(F)F)C(F)(F)F,671,-1.2% (inactive),-24.5% (inactive),148,0.957,-0.408,-4.89,1.63% (inactive),-0.454 (inactive),-5.1e-05 (inactive),0.00444 (inactive),inactive,-3.5% (inactive)
O=c1oc2c(CN3CCCCC3)c(O)ccc2c2c1CCCCC2,566,-6.1% (inactive),34% (inactive),168,1.43,-1.18,-0.137,14.4% (inactive),-0.00573 (inactive),8.5e-07 (inactive),0.00521 (inactive),inactive,3.57% (inactive)
C=CCn1c(C2CC(=O)N(c3ccc(C)cc3)C2)nc2ccccc21 (stereo unspecified),591,-13.7% (inactive),47.4% (inactive),177,-1.26,-0.0771,0.981,-2.29% (inactive),-0.467 (inactive),-0.00019 (inactive),0.00532 (inactive),inactive,2% (inactive)
CC1(C)Cc2c(c(N3CCOCC3)nc3sc4c(NCc5ccco5)nnnc4c23)CS1,504,-8.4% (inactive),-6.5% (inactive),116,1.05,-0.977,0.343,19.8% (inactive),-0.419 (inactive),-5e-06 (inactive),0.00933 (inactive),inactive,15.9% (inactive)
N#Cc1nc(-c2ccc(F)cc2)oc1N1CCCC1,706,-7.6% (inactive),24.6% (inactive),148,1.01,1.06,0.859,9.07% (inactive),-0.348 (inactive),-9.4e-06 (inactive),0.0076 (inactive),inactive,-3.17% (inactive)
CCCCOC(=O)CSC1=C(C#N)C(c2ccc3c(c2)OCO3)CC(=O)N1 (stereo unspecified),650,-12.5% (inactive),-163% (inactive),155,1.99,0.113,-0.175,8.31% (inactive),-0.5 (inactive),-8.3e-05 (inactive),0.00598 (inactive),inactive,4.75% (inactive)
Cn1c(=O)c2c(nc(NCc3ccco3)n2Cc2ccccc2Cl)n(C)c1=O,502,-4.4% (inactive),-15.6% (inactive),92.2,0.653,-0.74,0.354,12.8% (inactive),-0.463 (inactive),-2.4e-05 (inactive),0.00464 (inactive),inactive,-9.48% (inactive)
CCSc1nc2sc3c(c2c(=O)n1C1CCCCC1)CCN(C)C3,364,-10% (inactive),-37.3% (inactive),101,-0.995,0.578,0.504,-8.59% (inactive),-0.419 (inactive),-6.1e-05 (inactive),0.00313 (inactive),inactive,-2.62% (inactive)
O=S(=O)(c1ccccc1)N(CC(O)CN1CCCCC1)c1ccccc1 (stereo unspecified),596,-4.6% (inactive),36.6% (inactive),84.8,-0.887,0.0372,0.232,5.42% (inactive),-0.342 (inactive),-2.3e-05 (inactive),0.00483 (inactive),inactive,26.5% (inactive)
CC(C)c1[nH]c(=O)c(C#N)c2c1CSC(C)(C)C2,507,-14% (inactive),4% (inactive),89.3,0.147,0.162,-0.0562,5.35% (inactive),-0.428 (inactive),3.3e-05 (inactive),0.0036 (inactive),inactive,14% (inactive)
CCOC(=O)C1=C(N)n2c(s/c(=C\c3ccco3)c2=O)=C(C(=O)OC(C)C)C1c1ccco1 (stereo unspecified),383,-7.4% (inactive),-126% (inactive),166,0.588,-1.67,1.18,-4.59% (inactive),-0.46 (inactive),-7.4e-05 (inactive),0.00444 (inactive),inactive,27.2% (inactive)
CCCCC(=O)c1c(C)cc(C)[nH]c1=O,721,-6.7% (inactive),-99.5% (inactive),191,0.203,0.876,0.0182,3.97% (inactive),-0.482 (inactive),-7.1e-05 (inactive),0.00582 (inactive),inactive,0.273% (inactive)
Cc1cccc(NC(=O)c2c(C)cc(=O)oc2C)n1,522,-1.7% (inactive),26.4% (inactive),170,0.944,0.403,-0.669,7.93% (inactive),-0.374 (inactive),-3.7e-05 (inactive),0.00509 (inactive),inactive,-9.96% (inactive)
O=C(NCc1ccccc1)C1C(=O)N(Cc2ccccc2)C(=O)C1C1(O)CCCC1 (stereo unspecified),653,-2.4% (inactive),-17.9% (inactive),108,-0.94,0.675,0.754,-13.3% (inactive),-0.508 (inactive),-2.1e-05 (inactive),0.00572 (inactive),inactive,-5.5% (inactive)
CCOC(=O)c1c2c(c(=S)n(-c3ccccc3)c1N)CCC2,569,-8.6% (inactive),-65.1% (inactive),135,-0.086,1.03,-0.638,-3.95% (inactive),-0.463 (inactive),-9.5e-05 (inactive),0.00449 (inactive),inactive,9.7% (inactive)
Cc1cccc(-n2ncc3c(NCCN4CCOCC4)ncnc32)c1,596,-8.2% (inactive),0.1% (inactive),156,-0.984,1.25,-0.89,-2.59% (inactive),-0.397 (inactive),-2.6e-05 (inactive),0.00826 (inactive),inactive,34% (inactive)
CCCc1cc(NCCCCO)n2c(nc3ccccc32)c1C#N,484,-2.4% (inactive),-67.8% (inactive),112,-0.769,-0.182,0.272,21.8% (inactive),-0.238 (inactive),-2.1e-05 (inactive),0.00464 (inactive),inactive,26.9% (inactive)
CCSc1nnc(NC(=O)NC(CC)(C(F)(F)F)C(F)(F)F)s1,704,0.5% (inactive),-56.3% (inactive),140,-0.466,-0.955,-0.238,9.07% (inactive),-0.431 (inactive),-5e-05 (inactive),0.00857 (inactive),inactive,22.7% (inactive)
CN(C)c1ccc(C=Nc2cnn(C)c2C(N)=O)cc1,657,5.6% (inactive),2% (inactive),112,-0.322,0.511,0.593,9.91% (inactive),-0.548 (inactive),-8.2e-05 (inactive),0.00504 (inactive),inactive,13.4% (inactive)
